Laboratory results: ChEMBL document CHEMBL1154249, “Semisynthesis and biological evaluation of abietane-type diterpenes. Revision of the structure of rosmaquinone” (J Nat Prod, 2009)
Converted amounts (≈) assume the structure as drawn.

Key:
HEp-2 [1] = assay: Cytotoxicity against human Hep2 cells at exponential phase of growth after 48 hrs by MTT assay; assay type: functional, cell-based
In short: (§1)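 Monolayers grown in DMEM with 5% fetal calf serum and penicillin-streptomycin at 37 °C, 5% CO2. 2×10^4 cells/well in lag or log phase were exposed for 48 h to a concentration series of compounds predissolved in DMSO. MTT formazan was dissolved in DMSO and read at 550 nm. IC50 taken from the curve; three independent experiments.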

Proteus mirabilis = assay: Antibacterial activity against Proteus mirabilis CECT 170 after 24 hrs by broth dilution assay; assay type: functional; details: CECT 170, 24 h
In short: (§2)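 Microdilution in nutrient broth at 37 °C, about (1-5) × 10^5 cfu/mL inoculum, compounds in DMSO (≤1% v/v, matched DMSO controls), in triplicate. Growth followed by OD550. Wells without visible growth after 24 h on a rotary shaker were subcultured in duplicate onto nutrient agar and colonies counted after overnight incubation. MIC is the lowest concentration inhibiting growth at 24 h.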

Candida albicans = assay: Antibacterial activity against Candida albicans CECT 170 after 24 hrs by broth dilution assay; assay type: functional; details: CECT 1039, 24 h, in the assay text read “CECT 1039” for “CECT 170”
In short: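 Yeast grown in Sabouraud liquid medium at 37 °C. Microdilution in triplicate, about (1-5) × 10^5 cfu/mL, DMSO ≤1% v/v with matched controls. OD550 followed. Clear wells at 24 h were plated in duplicate on Sabouraud agar and counted after overnight incubation. MIC is the lowest concentration inhibiting growth.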

Bacillus subtilis = assay: Antibacterial activity against Bacillus subtilis ATCC 6051 after 24 hrs by broth dilution assay; assay type: functional; details: Bacillus subtilis, ATCC 6051, 24 h; read-out: MIC
Enterococcus faecalis = assay: Antibacterial activity against Enterococcus faecalis ATCC 29212 after 24 hrs by broth dilution assay; assay type: functional; details: ATCC 29212, 24 h
In short: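 Microdilution in brain heart infusion broth, shaken at 37 °C, about (1-5) × 10^5 cfu/mL start, DMSO ≤1% v/v with matched controls, in triplicate. OD550 read. Clear wells at 24 h were subcultured in duplicate onto brain heart infusion agar and counted after overnight incubation. MIC is the lowest concentration giving growth inhibition.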

[2] = tested on: Staphylococcus epidermidis; assay: Antibacterial activity against Staphylococcus epidermidis ATCC 14990 after 24 hrs by broth dilution assay; assay type: functional; details: Staphylococcus epidermidis, ATCC 14990, 24 h; read-out: MIC; in short: as §2
Vero [3] = assay: Cytotoxicity against african green monkey Vero cells at exponential phase of growth after 48 hrs by MTT assay; assay type: cell-based, Chlorocebus sabaeus; in short: as §1
MCF7 [4] = assay: Cytotoxicity against human MCF7 cells at lag phase of growth after 48 hrs by MTT assay; assay type: functional, cell-based; in short: as §1
[5] = tested on: Mycolicibacterium smegmatis; assay: Antibacterial activity against Mycobacterium smegmatis ATCC 19420 after 48 hrs by broth dilution assay; assay type: functional; details: ATCC 19420, 48 h
In short: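 Brain heart infusion broth with 0.06% Tween 80, 37 °C on a rotary shaker, inoculum about (1-5) × 10^5 cfu/mL, DMSO ≤1% v/v with matched controls, in triplicate. OD550 monitored.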

Staphylococcus aureus = assay: Antibacterial activity against Staphylococcus aureus ATCC 6538 after 24 hrs by broth dilution assay; assay type: functional; details: Staphylococcus aureus, ATCC 6538, 24 h; read-out: MIC
A549 [6] = assay: Cytotoxicity against human A549 cells at lag phase of growth after 48 hrs by MTT assay; assay type: functional, cell-based; in short: as §1
Salmonella = assay: Antibacterial activity against Salmonella CECT 4569 after 24 hrs by broth dilution assay; assay type: functional; details: CECT 4569, 24 h; in short: as §2
HeLa [7] = assay: Cytotoxicity against human HeLa cells at exponential phase of growth after 48 hrs by MTT assay; assay type: functional, cell-based; in short: as §1
Pseudomonas aeruginosa = assay: Antibacterial activity against Pseudomonas aeruginosa AK958 after 24 hrs by broth dilution assay; assay type: functional; details: AK958, 24 h; in short: as §2
A549 [8] = assay: Cytotoxicity against human A549 cells at exponential phase of growth after 48 hrs by MTT assay; assay type: functional, cell-based; in short: as §1
Vero [9] = assay: Cytotoxicity against african green monkey Vero cells at lag phase of growth after 48 hrs by MTT assay; assay type: cell-based, Chlorocebus sabaeus; in short: as §1
HeLa [10] = assay: Cytotoxicity against human HeLa cells at lag phase of growth after 48 hrs by MTT assay; assay type: functional, cell-based; in short: as §1
MCF7 [11] = assay: Cytotoxicity against human […] cells at exponential phase of growth after 48 hrs by MTT assay; assay type: functional, cell-based; in short: as §1
HEp-2 [12] = assay: Cytotoxicity against human Hep2 cells at lag phase of growth after 48 hrs by MTT assay; assay type: functional, cell-based; in short: as §1
Escherichia coli = assay: Antibacterial activity against Escherichia coli ATCC 9637 after 24 hrs by broth dilution assay; assay type: functional; details: ATCC 9637, 24 h; in short: as §2
Bacillus cereus = assay: Antibacterial activity against Bacillus cereus ATCC 21772 after 24 hrs by broth dilution assay; assay type: functional; details: Bacillus cereus, ATCC 21772, 24 h
[13] = Chlorocebus sabaeus, Vero, 48 h, read-out: IC50
[14] = Homo sapiens, MCF7, 48 h, read-out: IC50
[15] = Homo sapiens, A549, 48 h, read-out: IC50
[16] = Homo sapiens, HeLa, 48 h, read-out: IC50
[17] = Homo sapiens, HEp-2, 48 h, read-out: IC50

Row | MIC (Proteus mirabilis) [µg/mL] | MIC (Candida albicans) [µg/mL] | MIC (Bacillus subtilis) [µg/mL] | MIC (Enterococcus faecalis) [µg/mL] | MIC [2] [µg/mL] | MIC [5] [µg/mL] | MIC (Staphylococcus aureus) [µg/mL] | MIC (Salmonella) [µg/mL] | MIC (Pseudomonas aeruginosa) [µg/mL] | MIC (Escherichia coli) [µg/mL] | MIC (Bacillus cereus) [µg/mL] | SMILES | IC50 (Vero [3]; [13]) [µM] | IC50 (MCF7 [4]; [14]) [µM] | IC50 (A549 [6]; [15]) [µM] | IC50 (HeLa [7]; [16]) [µM] | IC50 (A549 [8]; [15]) [µM] | IC50 (Vero [9]; [13]) [µM] | IC50 (HeLa [10]; [16]) [µM] | IC50 (MCF7 [11]; [14]) [µM] | also measured
1 | > 40 | > 40 | 20 (≈ 45.8 µM) | > 40 | > 40 | > 40 | > 40 | > 40 | > 40 | > 40 | 10 (≈ 22.9 µM) | CC(C)c1cc2c(c(O)c1O)[C@@]13CCCC(C)(C)[C@@H]1[C@H](OC3=O)[C@@H]2OCc1ccccc1 |  |  |  |  |  |  |  |  | IC50 (HEp-2 [1]; hep-2): Not Active; IC50 (Vero [3]; vero): Not Active; IC50 (MCF7 [4]; mcf7): Not Active; IC50 (A549 [6]; a549): Not Active; IC50 (HeLa [7]; hela): Not Active; IC50 (A549 [8]; a549): Not Active; IC50 (Vero [9]; vero): Not Active; IC50 (HeLa [10]; hela): Not Active; IC50 (MCF7 [11]; mcf7): Not Active; IC50 (HEp-2 [12]; hep-2): Not Active
2 | > 40 | > 40 | 20 (≈ 55.5 µM) | > 40 | 20 (≈ 55.5 µM) | > 40 | > 40 | > 40 | > 40 | > 40 | 20 (≈ 55.5 µM) | CO[C@@H]1c2cc(C(C)C)c(O)c(O)c2[C@@]23CCCC(C)(C)[C@@H]2[C@@H]1OC3=O | 33.9 | 23.3 | 35.6 | > 60 | 50.8 | 36.7 | 40.8 | 41.1 | 
3 | > 40 | > 40 | > 40 | > 40 | 20 (≈ 55.5 µM) | > 40 | > 40 | > 40 | > 40 | > 40 | 20 (≈ 55.5 µM) | CO[C@H]1c2cc(C(C)C)c(O)c(O)c2[C@@]23CCCC(C)(C)[C@@H]2[C@@H]1OC3=O | 47.2 | 37.5 | 42.5 | > 60 | > 60 | 42.2 | 42.2 | 55.6 | 
4 | > 40 | 20 (≈ 60.5 µM) | 4 (≈ 12.1 µM) | > 40 | 5 (≈ 15.1 µM) | > 40 | 25 (≈ 75.7 µM) | > 40 | > 40 | > 40 | 5 (≈ 15.1 µM) | CC(C)c1cc2c(c(O)c1O)[C@@]13CCCC(C)(C)[C@@H]1C[C@@H]2OC3=O [CARNOSOL] | 51.5 | 40.9 | > 60 | > 60 | 47 | > 60 | 43.9 | 44.5 | 
5 | > 40 | > 40 | 30 (≈ 86.6 µM) | > 40 | 20 (≈ 57.7 µM) | > 40 | 40 (≈ 115 µM) | > 40 | > 40 | > 40 | 20 (≈ 57.7 µM) | CC(C)c1cc2c(c(O)c1O)[C@@]13CCCC(C)(C)[C@@H]1[C@@H](O)[C@@H]2OC3=O [ISOROSMANOL] | > 60 | 54.3 | > 60 | > 60 | 46 | > 60 | > 60 | 36.1 | 
6 | > 40 | > 40 | 10 (≈ 28.9 µM) | > 40 | 10 (≈ 28.9 µM) |  | 20 (≈ 57.7 µM) | > 40 | > 40 | > 40 | 20 (≈ 57.7 µM) | CC(C)c1cc2c(c(O)c1O)[C@@]13CCCC(C)(C)[C@@H]1[C@H](OC3=O)[C@H]2O [ROSMANOL] | 36.4 | 17.1 | 43.4 | 51.4 | 27.7 | 19.9 | 20.2 | 15.3 | 
7 | > 40 | > 40 | 20 (≈ 55.8 µM) | > 40 | > 40 | > 40 | 40 (≈ 112 µM) | > 40 | > 40 | > 40 | 20 (≈ 55.8 µM) | CO[C@H]1C2=C(C(=O)C(=O)C(C(C)C)=C2)[C@@]23CCCC(C)(C)[C@@H]2[C@@H]1OC3=O [ROSMAQUINONE B] | > 60 | 43.3 | > 60 | 33.8 | 25.4 | > 60 | 36 | 22.1 | IC50 (HEp-2 [1]; [17]): > 60 µM; IC50 (HEp-2 [12]; [17]): 42.5 µM
8 | > 40 | > 40 | 8 (≈ 23.2 µM) | > 40 | 40 (≈ 116 µM) | > 40 | 20 (≈ 58.1 µM) | > 40 | > 40 | > 40 | 10 (≈ 29 µM) | CC(C)C1=CC2=C(C(=O)C1=O)[C@@]13CCCC(C)(C)[C@@H]1[C@H](OC3=O)[C@H]2O [ROSMAQUINONE] | > 60 | 39.5 | > 60 | > 60 | 28.8 | > 60 | > 60 | > 60 | 
9 | > 40 | > 40 | 10 (≈ 30.4 µM) | > 40 | 40 (≈ 122 µM) | > 40 | 20 (≈ 60.9 µM) | > 40 | > 40 | > 40 | 10 (≈ 30.4 µM) | CC(C)C1=CC2=C[C@H]3OC(=O)[C@@]4(CCCC(C)(C)[C@H]34)C2=C(O)C1=O [SAGEQUINONE METHIDE A] | > 60 | 46 | > 60 | 9.5 | 26.5 | > 60 | 14 | 26.8 | IC50 (HEp-2 [1]; [17]): 19.2 µM; IC50 (HEp-2 [12]; [17]): 32 µM
